# Experiments:
# [1] = AUC (0 to last) in healthy human plasma at 800 mg, po administered as single dose measured after 120 hrs; type: ADME, organism-based; set-up: dose 800 mg, route oral, time 0 - last
# Method in brief: (§1)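 Healthy adults (6 per dose group) received a single oral suspension after an 8-h fast, with food withheld 4 h. EDTA blood was drawn predose to 120 h. Plasma was protein-precipitated with ACN and assayed by LC-MS/MS (clarithromycin internal standard; range 1–1,000 ng/ml). AUC0-last was computed by linear-up/log-down trapezoid; AUC0-∞ added Clast/λz. Values are noncompartmental means.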
# [2] = AUC (0 to last) in healthy human plasma at 1200 mg, po administered as single dose measured after 120 hrs; type: ADME, organism-based; set-up: dose 1200 mg, route oral, time 0 - last; method in brief: as §1
# [3] = Cmax in healthy human plasma at 200 mg, po administered as single dose measured after 120 hrs; type: ADME, organism-based; set-up: dose 200 mg, route oral
# Method in brief: (§2)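 Healthy adults (n = 6 per dose) took a single oral suspension fasted (8 h before, 4 h after). Plasma was sampled from 0.25 to 120 h postdose and quantified by validated LC-MS/MS after acetonitrile precipitation (LLOQ 1 ng/ml). Cmax was read directly from observed concentration–time data; the group mean was reported.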
# [4] = Cmax in healthy human plasma at 400 mg, po administered as single dose measured after 120 hrs; type: ADME, organism-based; set-up: dose 400 mg, route oral; method in brief: as §2
# [5] = Cmax in healthy human plasma at 800 mg, po administered as single dose measured after 120 hrs; type: ADME, organism-based; set-up: dose 800 mg, route oral; method in brief: as §2
# [6] = Cmax in healthy human plasma at 1200 mg, po administered as single dose measured after 120 hrs; type: ADME, organism-based; set-up: dose 1200 mg, route oral; method in brief: as §2
# [7] = Tmax in healthy human plasma at 400 mg, po administered as single dose measured after 120 hrs; type: ADME, organism-based
# Method in brief: (§3)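 Fasted healthy adults (n = 6 per group) took one oral suspension dose. Plasma was sampled from predose through 0.25–120 h postdose and measured by validated LC-MS/MS (lower limit 1 ng/ml). Tmax was read directly from observed concentration–time data using actual sampling times and reported as median with range.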
# [8] = Tmax in healthy human plasma at 1200 mg, po administered as single dose measured after 120 hrs; type: ADME, organism-based; method in brief: as §3
# [9] = Half life in healthy human plasma at 100 mg, po administered as single dose measured after 120 hrs; type: ADME, organism-based
# [10] = Half life in healthy human plasma at 800 mg, po administered as single dose measured after 120 hrs; type: ADME, organism-based
# [11] = Elimination rate constant in healthy human plasma at 400 mg, po administered as single dose measured after 120 hrs; type: ADME, organism-based
# [12] = Elimination rate constant in healthy human plasma at 800 mg, po administered as single dose measured after 120 hrs; type: ADME, organism-based
# [13] = Apparent oral clearance in healthy human plasma at 100 mg, po administered as single dose measured after 120 hrs; type: ADME, organism-based
# Method in brief: (§4)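 Single oral suspension dose in fasted healthy adults (6 per group). Plasma was collected to 120 h and measured by LC-MS/MS (1–1,000 ng/ml). Apparent oral clearance was dose divided by AUC0-∞ (noncompartmental, linear-up/log-down trapezoid extrapolated with Clast/λz); the mean was reported.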
# [14] = Apparent oral clearance in healthy human plasma at 200 mg, po administered as single dose measured after 120 hrs; type: ADME, organism-based; method in brief: as §4
# [15] = Apparent oral clearance in healthy human plasma at 1200 mg, po administered as single dose measured after 120 hrs; type: ADME, organism-based; method in brief: as §4
# [16] = Apparent volume of distribution in healthy human plasma at 200 mg, po administered as single dose measured after 120 hrs; type: ADME, organism-based
# [17] = Apparent volume of distribution in healthy human plasma at 400 mg, po administered as single dose measured after 120 hrs; type: ADME, organism-based
# Homo sapiens [18] = assay: Renal clearance in healthy human assessed as cumulative amount excreted in urine at 100 mg, po administered as single dose measured after 48 hrs; type: ADME, organism-based; conditions: in vivo
# Method in brief: (§5)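 Healthy adults (6 per dose) received a single fasted oral suspension dose. Urine was collected predose and over 0–2, 2–4, 4–6, 6–8, 8–12, 12–24 and 24–48 h intervals, volumes were recorded, and aliquots were stored at −20°C. Samples were assayed by LC-MS/MS. Ae0-48 is the summed volume × concentration over all intervals; the mean was reported.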
# Homo sapiens [19] = assay: Renal clearance in healthy human assessed as cumulative amount excreted in urine at 800 mg, po administered as single dose measured after 48 hrs; type: ADME, organism-based; conditions: in vivo; method in brief: as §5
# [20] = Renal clearance in healthy human assessed as cumulative fraction excreted unchanged in urine at 200 mg, po administered as single dose measured after 48 hrs; type: ADME, organism-based; conditions: read-out: Fraction Recovered in urine
# Method in brief: (§6)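 After a single oral fasted suspension dose in healthy adults (6 per group), urine was collected in intervals to 48 h and measured by LC-MS/MS. fe0-48 = Ae0-48 (summed interval volume × concentration) / dose × 100%; the mean was reported.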
# [21] = Renal clearance in healthy human assessed as cumulative fraction excreted unchanged in urine at 1200 mg, po administered as single dose measured after 48 hrs; type: ADME, organism-based; conditions: read-out: Fraction Recovered in urine; method in brief: as §6
# [22] = Renal clearance in healthy human at 100 mg, po administered as single dose measured after 48 hrs; type: ADME, organism-based, Kidney; conditions: in vivo, read-out: CL_renal (converted)
# Method in brief: (§7)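 Healthy adults (6 active per dose) got a single oral suspension dose after an 8-h fast, with food withheld 4 h. Urine over 0–48 h in intervals and serial EDTA plasma were assayed by validated LC-MS/MS, with plasma calibration from 1 to 1,000 ng/ml. CLR = Ae0-48 (urine volume × concentration summed) divided by plasma AUC0-48.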
# [23] = Renal clearance in healthy human at 200 mg, po administered as single dose measured after 48 hrs; type: ADME, organism-based, Kidney; conditions: in vivo, read-out: CL_renal (converted); method in brief: as §7
# [24] = Renal clearance in healthy human at 800 mg, po administered as single dose measured after 48 hrs; type: ADME, organism-based, Kidney; conditions: in vivo, read-out: CL_renal (converted); method in brief: as §7
# [25] = Renal clearance in healthy human at 1200 mg, po administered as single dose measured after 48 hrs; type: ADME, organism-based, Kidney; conditions: in vivo, read-out: CL_renal (converted); method in brief: as §7
# Streptococcus pyogenes = assay: Antimicrobial activity against Streptococcus pyogenes; type: functional
# Homo sapiens [26] = assay: Toxicity in healthy human assessed as incidence of elevated hepatic transaminase levels at 100 to 1200 mg, po administered as single dose; type: organism-based; conditions: in vivo
# Method in brief: (§8)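 Randomized, double-blind, placebo-controlled single ascending dose study with eight subjects per group (6 drug, 2 placebo of microcrystalline cellulose). Subjects were fasted before dosing. Safety labs were done at 120 h, with a full chemistry panel also at 72 and 96 h for the top dose. Final evaluation on day 8–10, with adverse events recorded.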
# Homo sapiens [27] = assay: Toxicity in healthy human assessed as changes in direct and total bilirubin level at 100 to 1200 mg, po administered as single dose; type: organism-based; conditions: in vivo; method in brief: as §8
# Homo sapiens [28] = assay: Toxicity in healthy human assessed as changes in prothrombin time at 100 to 1200 mg, po administered as single dose; type: organism-based; conditions: in vivo; method in brief: as §8
# Homo sapiens [29] = assay: Toxicity in healthy human assessed as changes in vital signs at 100 to 1200 mg, po administered as single dose; type: organism-based; conditions: in vivo
# Method in brief: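 Vital signs were taken predose and during an in-house stay (48 h for groups 1–4, 120 h for the top dose). Outpatient visits at 72, 96 and 120 h followed a single fasted oral dose, in a double-blind, placebo-controlled design with 6 active and 2 placebo per group.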
# [30] = AUC (0 to infinity) in healthy human plasma at 100 mg, po administered as single dose measured after 120 hrs; type: ADME, organism-based; set-up: dose 100 mg, route oral, time infinity; method in brief: as §1
# [31] = AUC (0 to infinity) in healthy human plasma at 200 mg, po administered as single dose measured after 120 hrs; type: ADME, organism-based; set-up: dose 200 mg, route oral, time infinity; method in brief: as §1
smiles,measurement,setting,value
CC[C@H]1OC(=O)[C@H](C)C(=O)[C@H](C)[C@@H](O[C@@H]2O[C@H](C)C[C@H](N(C)C)[C@H]2O)[C@@]2(C)C[C@@H](C)/C(=N\C(C)=O)[C@H](C)[C@@H](OC/C(=N\OCc3ccc(-n4cccn4)nc3)CO2)[C@]1(C)O [MODITHROMYCIN],AUC(0-t) at 120 h,[1],33400 ng·h/mL
same,AUC(0-t) at 120 h,[2],37400 ng·h/mL
same,Cmax,[3],360 ng/mL
same,Cmax,[4],542 ng/mL
same,Cmax,[5],1070 ng/mL
same,Cmax,[6],1080 ng/mL
same,Tmax,[7],3.25 h
same,Tmax,[8],5 h
same,half-life,[9],936 min
same,half-life,[10],1060 min
same,k el at 120 h,[11],1.22e-05 s⁻¹
same,k el at 120 h,[12],1.09e-05 s⁻¹
same,CL/F,[13],485 mL/min
same,CL/F,[14],432 mL/min
same,CL/F,[15],523 mL/min
same,Vd/F,[16],589 L
same,Vd/F,[17],635 L
same,Amount Recovered in urine,Homo sapiens [18],8.57 mg
same,Amount Recovered in urine,Homo sapiens [19],91.1 mg
same,dose excreted at 48 h,[20],12.3%
same,dose excreted at 48 h,[21],5.84%
same,CL renal at 48 h,[22],46.3 mL/min
same,CL renal at 48 h,[23],60.3 mL/min
same,CL renal at 48 h,[24],57.5 mL/min
same,CL renal at 48 h,[25],41.3 mL/min
same,Ratio,Streptococcus pyogenes,32
same,Activity,Homo sapiens [26],23%
same,Activity,Homo sapiens [27],Non-toxic
same,Activity,Homo sapiens [28],Non-toxic
same,Activity,Homo sapiens [29],Non-toxic
same,AUC(0-inf),[30],3430 ng·h/mL
same,AUC(0-inf),[31],7710 ng·h/mL
